Compound activity: PubChem BioAssay, several laboratories
Only some compounds are listed: those with a hit (about 2.4% of all), similar ones and a draw of the others.
ABHD4 inh – inhibitors of mouse ABHD4. inhibition, % at 8.92 µM. Q8VD66. purified mABHD4, FP-Rh probe fluorescence polarization. 370,000 tested, 0.54% active. AID 720543;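 active = inhibition exceeding the mean over every tested compound plus 3 SD, cut at about 30% in these data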;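 note: 0% = plate median of compound wells and 100% = S159A mutant with DMSO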
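Test system: mouse ABHD4 enzyme, wild type. Reagent: FP-Rh fluorescent activity-based probe, added after compound pre-incubation. Timing: pre-incubation 45 min, probe exposure 60 min, at 25 °C. Technique: FP readout, ex 525 nm / em 598 nm. Benchmarks: high control S159A mutant with DMSO, low control median of compound wells.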
SIAE inh – human SIAE inhibition, primary screen. Q9HAT2. inhibition, % at 9.66 µM. 370,000 tested, 0.69% active. SIAE FP-Rh probe binding, fluorescence polarization;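 active = inhibition above a cutoff: mean of compounds within the control limits plus 3 SD of those, cut at about 17% in these data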;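 note: 0% = plate median of compound wells and 100% = probe without SIAE protein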
Target sequence (Q9HAT2 whole entry, looked up): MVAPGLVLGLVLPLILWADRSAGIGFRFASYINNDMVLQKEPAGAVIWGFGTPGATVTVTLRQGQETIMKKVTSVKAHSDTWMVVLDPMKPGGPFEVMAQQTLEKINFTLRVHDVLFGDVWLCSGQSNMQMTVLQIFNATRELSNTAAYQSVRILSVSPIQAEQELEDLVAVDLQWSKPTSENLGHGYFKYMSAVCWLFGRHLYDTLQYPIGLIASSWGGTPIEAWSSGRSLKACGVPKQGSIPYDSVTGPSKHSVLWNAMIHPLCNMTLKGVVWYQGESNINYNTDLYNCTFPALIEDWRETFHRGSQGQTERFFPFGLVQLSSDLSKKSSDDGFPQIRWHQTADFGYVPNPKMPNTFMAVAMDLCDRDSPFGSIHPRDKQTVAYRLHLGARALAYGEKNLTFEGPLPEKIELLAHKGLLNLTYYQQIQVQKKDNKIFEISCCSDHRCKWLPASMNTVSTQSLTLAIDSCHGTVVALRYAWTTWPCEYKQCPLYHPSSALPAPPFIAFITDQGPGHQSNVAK
HTRA1 inhibitor – inhibitors of human serine peptidase HTRA1; AID 504803; 340,000 tested, 0.5% active; Q92743; recombinant HTRA1, FP-rhodamine activity-based probe, fluorescence polarization; inhibition, % at 5.96 µM; in the data active = inhibition above about 36%;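 note: 0% = enzyme with DMSO and 100% = wells lacking enzyme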
JMJD2C inh – blocks human GASC-1 demethylase activity; Q9H3R0; GST-JMJD2C(1-420) H3K9me3 demethylation, DELFIA europium; inhibition, % at 2.35 µM; 330,000 tested, 0.069% active;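 active = more than half of a compound's replicate wells show inhibition beyond 50%, single wells judged on their own value; inconclusive = some, but no more than half, of replicates pass 50% inhibition; inactive = no replicate passes 50% inhibition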;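 note: signal counts dimethyl H3K9 product captured on neutravidin plate; 0% = median of DMSO wells and 100% = 0.3 times that DMSO median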
PRMT1 FP inh – blocks human protein arginine methyltransferase 1. Q99873. recombinant PRMT1, activity-based probe fluorescence polarization. inhibition, % at 2.79 µM. 370,000 tested, 1.3% active;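 active = inhibition above about 21% made by adding two undisclosed values, limit read from the data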
HTRA1 conf – HTRA1 (human) inhibition, confirmation; shares compounds with HTRA1 inhibitor; recombinant HTRA1, FP-rhodamine activity-based probe, fluorescence polarization; inhibition, % at 5.96 µM; 1,600 tested, 66% active; AID 540248;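 active = mean inhibition over three repeats above a set limit taken from the earlier primary screen, cut at about 37% in these data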;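 note: 0% = HTRA1 with DMSO and 100% = wells lacking HTRA1; inhibitors block probe binding so polarization drops and inhibition rises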
* hit, by the source's call; ? = inconclusive; . = no result shown.

SMILES | ABHD4 inh | SIAE inh | HTRA1 inhibitor | JMJD2C inh | PRMT1 FP inh | HTRA1 conf
O=C1C(NC(=O)N2c3ccccc3C=Cc3ccccc32)CCCCN1Cc1cccc(Cl)c1 (stereo not drawn) | -8 | -3 | . | . | 4 | .
CC(C)C1N=C(NC(=O)OCc2ccccc2)NC1=O (stereo not drawn) (tested in a mixture with another compound) | -7 | 0 | . | . | 8 | .
Cc1ccc(N=C2C(=O)Nc3ccccc32)cc1 | 1 | 3 | 2 | 8 | -1 | .
CCC1C2CN(C(C)=O)CC=C2C(C#N)=C(N)C1(C#N)C#N (stereo not drawn) | 0 | 0 | -1 | 7 | 5 | .
O=S1(=O)c2c(cccc2N2CCSCC2)Oc2ccccc2CN1Cc1cn(Cc2ccc(C(F)(F)F)cc2)nn1 | -8 | -7 | . | . | -4 | .
COc1ccccc1C(=O)NC1CCCCN(Cc2cccc(F)c2)C1=O (stereo not drawn) | 1 | -4 | . | . | 0 | .
CC[n+]1ccc(/C=C/c2ccc(N(C)C)cc2)c2ccccc21 | -139 | -68 | -17 | . | 7 | .
Cc1c(C(=O)NNC(=O)c2ccccc2O)oc2ccc(Br)cc12 | -8 | -10 | 41* | 0 | 1 | 69*
CC(=O)NC(c1cccc([N+](=O)[O-])c1)c1ccc2cccnc2c1O (stereo not drawn) | 14 | 13 | 37* | -10 | 0 | 63*
O=C(Oc1ccc(OC(=O)c2ccco2)c(S(=O)(=O)c2ccc(Br)cc2)c1)c1ccco1 | . | . | 42* | 5 | . | 51*
Cc1[nH][nH]c(=O)c1C(c1ccc(-c2ccc(Cl)c(Cl)c2)o1)c1c(C)[nH][nH]c1=O | 17 | 21* | 40* | 14 | 13 | 37*
Cc1cc(-c2csc(N)n2)c(C)n1CCC(C)C | 19 | 7 | 53* | 3 | 12 | 63*
COc1ccc(/C=C2/CN(Cc3ccc(OC)cc3OC)C3=N[C@H](c4ccccc4)CC(=O)N32)cc1 | -6 | -4 | . | . | 3 | .
COC(=O)C1CN(Cc2cn(Cc3ccc(OC)cc3)nn2)CCS(=O)(=O)N1Cc1ccccc1 (stereo not drawn) | 6 | -3 | . | . | 5 | .
COc1cccc(C2C3=C(N=c4s/c(=C\c5cccc(O)c5)c(=O)n42)c2ccccc2CC3)c1OC (stereo not drawn) | -14 | -29 | -9 | -3 | 0 | .
CCNc1cc(O)ccc1C | . | . | 71* | 6 | . | 41*
CCc1ccc2[nH]c(=O)c(C3C(C#N)=C(N)Oc4c3ccc3cccnc43)cc2c1 (stereo not drawn) | 17 | 9 | 82* | 1 | 2 | 14
Cc1[nH]c2ccccc2c1/C=N/NC(N)=S | 6 | 7 | -1 | -13 | 7 | .
CCc1nc2c(OCCOC)cccn2c1N(C)C(=O)Nc1ccccc1OC | 3 | 2 | . | . | -4 | .
CC1(C)CC(=O)C2=C(C1)N=C1c3ccccc3C(=O)C1C2c1ccc(Cl)cc1 (stereo not drawn) | 6 | 13 | 52* | -40 | 5 | 51*
COC(=O)[C@]12C[C@H](CC(=O)NCc3cccs3)C(=O)N(CCc3ccc(OC)c(OC)c3)C1=C[C@H](C1CCCC1)O[C@@H]2C | 0 | -5 | . | . | 2 | .
COc1ccc(N(C)S(=O)(=O)c2ccc(Cl)c(C(=O)NNC(=O)c3ccccc3O)c2)cc1 | 1 | 13 | 42* | . | -3 | 32
CC1(C)CC2(CC(c3ccccc3F)c3ccc(O)c(O)c3O2)NC(=S)N1 (stereo not drawn) | 21 | 4 | 61* | 7 | 18 | 58*
COC(=O)/C(C#N)=C/c1c(N2CCN(c3cccc(Cl)c3)CC2)nc2c(C)cccn2c1=O | -7 | 2 | -3 | -2 | -5 | .
Cc1cccc2sc(NNC(=O)c3ccc(S(=O)(=O)N4CCCC(C)C4)cc3)nc12 (stereo not drawn) | 21 | 16 | 45* | 0 | 4 | 41*
SMILES | ABHD4 inh | SIAE inh | HTRA1 inhibitor | JMJD2C inh | PRMT1 FP inh | HTRA1 conf
Cc1cc(C)cc(Nc2cc(=O)n(C3CCCCC3)c(=O)[nH]2)c1 | 2 | -5 | -2 | -2 | -5 | .
O=C(O)CC(CCc1ccccc1)OC1OC(CO)C(O)C(O)C1O (stereo not drawn) | 0 | -17 | 41* | . | 5 | 41*
CCOC(=O)c1c2c(n(-c3ccc(OC)cc3)c1C)C(=O)C(=O)c1ccccc1-2 | . | . | 47* | . | . | 45*
COc1cccc(C(C)(O)c2nc(-c3ccc(S(C)(=O)=O)cc3)cs2)c1 (stereo not drawn) | -8 | -5 | . | . | 3 | .
CC(C)n1cnc2c(NCc3ccccc3)cc(N[C@H](C)CO)cc21 | . | . | 45* | -4 | . | 33
CC(/C=N/n1c(-c2cc(C)[nH]n2)n[nH]c1=S)=C\c1ccco1 | 0 | 4 | 10 | 17 | 4 | .
CC1CCCCC1NC(=O)COC(=O)c1c2c(nc3ccccc13)/C(=C\c1ccco1)CC2 (stereo not drawn) | 33* | 12 | 57* | . | 14 | 4
Cc1cccc(N=Nc2ccc(O)c3ncccc23)c1 | 25 | 8 | 59* | 32 | 1 | 64*
O=C(N/N=C/c1ccc(Sc2ccccn2)o1)c1cc2ccccc2cc1O | . | . | 60* | 15 | . | 49*
O=C1CC(/C=C/c2ccco2)=Nc2ccccc2N1 | . | . | 43* | 1 | . | -1
CCOC(=O)[C@H](Cc1ccccc1)NC(=O)[C@H]1C[C@@]2(N3CCCCC3)c3ccccc3N(C(=O)OC(C)(C)C)[C@H]2N1C(=O)OC(C)(C)C | -6 | 5 | . | . | 3 | .
NC(=O)NC(=O)CC1S/C(=N/N=C/c2ccccc2)NC1=O (stereo not drawn) | -14 | 2 | -1 | -2 | 13 | .
Oc1ccc(N=Nc2ccc3c(c2)OCCO3)c2ncccc12 | 23 | 14 | 58* | 9 | -6 | 61*
COC(=O)C[C@@H]1CC[C@H]2[C@H](COc3ccc(NC(=O)c4cccc(C(F)(F)F)c4)cc3C(=O)N2C)O1 | -2 | 0 | . | . | 0 | .
COc1ccc(C2=NNC(=O)C2(C)Br)cc1 (stereo not drawn) | 2 | 3 | -6 | . | 4 | .
CC(C)=CCCC1(C)C=Cc2c(c(C)cc3c2[nH]c2cc(O)ccc23)O1 (stereo not drawn) | 2 | 14 | 46* | -11 | -2 | 31
Oc1ccccc1C=NNC(=S)Nc1ccc(F)cc1 | 9 | 6 | 45* | . | -6 | 46*
N#CC1=C(N)N(c2ccc(Br)cc2)C2=C(C(=O)CCC2)C1c1cccnc1 (stereo not drawn) | 15 | 5 | 46* | -4 | 8 | -1
O=C(Oc1c(Cl)cc(Cl)c2cccnc12)c1cccc([N+](=O)[O-])c1 | . | . | 55* | -4 | . | 40*
Cc1ccc(C)c(N=Nc2ccc(O)c3ncccc23)c1 | 9 | 11 | 52* | 11 | 2 | 66*
O=S1(=O)CC2c3ccccc3CN2CN1Cc1ccccc1 (stereo not drawn) | -1 | 3 | . | . | -2 | .
O=c1c2ccccc2[nH]c(=S)n1CCCN1CCOCC1 | -10 | -1 | -5 | 3 | 1 | .
C/C(=N\NC(=O)c1cc2ccccc2cc1O)c1ccccn1 | 21 | 7 | 52* | 9 | 3 | 18
O=C(CSc1nccc(=O)[nH]1)Nc1ccc(Br)c(Cl)c1 | -8 | -4 | -5 | 6 | 0 | .
Cc1cccc(NC(=O)CSc2nnc(Cn3cnc4ccccc43)o2)c1 | 3 | 0 | -5 | 1 | -4 | .
